Calls of active or inactive are those of the source. No cut-off for these calls is given here.
Tests used:
BT-474 [1] = experiment: Effect on human BT474 cell survival assessed as cell detachment after 24 hrs by hemocytometer; assay type: functional, cell-based
In short: (§1)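 BT474 cells treated at a range of doses; detached cells counted on a hemacytometer; means ± standard errors of three independent experiments, versus untreated cells.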

BT-474 [2] = experiment: Cytotoxicity against human BT474 cells assessed as decrease in cell viability after 24 hrs by MTT assay; assay type: functional, cell-based
In short: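 BT474 breast cancer cells exposed to a range of doses for 24 h; viability by MTT; mean of triplicate determinations ± SD versus untreated cells.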

BT-474 [3] = experiment: Induction of apoptosis in human BT474 cells assessed as cleavage of 89 kDa PARP at 1 uM after 24 hrs by Western blotting; assay type: functional, cell-based
In short: (§2)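 BT474 cells treated at various doses; lysates immunoblotted with PARP antibody, scoring cleaved 89 kDa fragment.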

[4] = biological target: Epidermal growth factor receptor (Homo sapiens) (UniProt P00533); experiment: Inhibition of recombinant EGFR at 1 uM
In short: (§3)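 Commercial kinase profiling panel: recombinant enzymes (including FAK kinase domain 411-686 a.a.) tested with 1 μM compound, 10 μM ATP and kinase substrates; % inhibition versus untreated; mean ± SE of two independent experiments.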

[5] = biological target: RAF proto-oncogene serine/threonine-protein kinase (Homo sapiens) (UniProt P04049); experiment: Inhibition of recombinant c-RAF at 1 uM; in short: as §3
T47D = experiment: Cytotoxicity against human T47D cells assessed as decrease in cell viability at 100 uM after 24 hrs by MTT assay; assay type: functional, cell-based
In short: (§4)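 Cells given each compound at 100 μM for 24 h, then MTT viability assay; known FAK inhibitor 1a used as reference control.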

[6] = biological target: Protein-tyrosine kinase 2-beta (Homo sapiens) (UniProt Q14289); experiment: Inhibition of recombinant Pyk2 at 1 uM; in short: as §3
Sequence of Protein-tyrosine kinase 2-beta (Homo sapiens) (Q14289 whole entry, looked up): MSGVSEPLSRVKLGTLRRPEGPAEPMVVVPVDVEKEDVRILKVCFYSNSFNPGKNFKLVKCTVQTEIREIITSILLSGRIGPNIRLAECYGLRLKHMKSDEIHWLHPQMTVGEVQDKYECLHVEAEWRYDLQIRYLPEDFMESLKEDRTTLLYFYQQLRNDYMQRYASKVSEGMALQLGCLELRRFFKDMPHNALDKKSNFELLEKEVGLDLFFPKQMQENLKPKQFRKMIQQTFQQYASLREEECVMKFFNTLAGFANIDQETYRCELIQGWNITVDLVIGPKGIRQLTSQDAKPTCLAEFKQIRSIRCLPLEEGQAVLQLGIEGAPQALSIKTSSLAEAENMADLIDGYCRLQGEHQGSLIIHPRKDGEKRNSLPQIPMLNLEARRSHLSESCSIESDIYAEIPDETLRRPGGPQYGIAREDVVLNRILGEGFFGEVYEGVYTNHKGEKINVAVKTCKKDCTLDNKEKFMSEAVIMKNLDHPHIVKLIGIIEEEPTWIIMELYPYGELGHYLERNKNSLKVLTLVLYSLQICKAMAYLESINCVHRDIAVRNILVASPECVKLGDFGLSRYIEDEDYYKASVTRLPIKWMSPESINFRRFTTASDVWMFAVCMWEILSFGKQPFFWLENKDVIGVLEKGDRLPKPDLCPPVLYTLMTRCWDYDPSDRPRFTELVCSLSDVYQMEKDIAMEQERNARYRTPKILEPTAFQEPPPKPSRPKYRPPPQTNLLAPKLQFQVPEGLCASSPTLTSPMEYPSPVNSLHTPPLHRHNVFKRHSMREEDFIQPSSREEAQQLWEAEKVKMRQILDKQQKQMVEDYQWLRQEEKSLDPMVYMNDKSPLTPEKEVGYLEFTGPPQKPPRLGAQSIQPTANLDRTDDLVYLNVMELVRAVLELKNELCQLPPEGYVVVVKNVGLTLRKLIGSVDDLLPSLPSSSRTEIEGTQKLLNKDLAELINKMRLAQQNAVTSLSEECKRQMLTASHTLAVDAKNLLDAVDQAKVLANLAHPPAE

[7] = biological target: PI3-kinase p110-delta/p85-alpha (Homo sapiens) (UniProt P27986+O00329); experiment: Inhibition of recombinant PI3 kinase p110delta/p85-alpha subunit at 1 uM; in short: as §3
[8] = biological target: Vascular endothelial growth factor receptor 3 (Homo sapiens) (UniProt P35916); experiment: Inhibition of recombinant Flt4 at 1 uM; in short: as §3
Sequence of Vascular endothelial growth factor receptor 3 (Homo sapiens) (P35916 whole entry): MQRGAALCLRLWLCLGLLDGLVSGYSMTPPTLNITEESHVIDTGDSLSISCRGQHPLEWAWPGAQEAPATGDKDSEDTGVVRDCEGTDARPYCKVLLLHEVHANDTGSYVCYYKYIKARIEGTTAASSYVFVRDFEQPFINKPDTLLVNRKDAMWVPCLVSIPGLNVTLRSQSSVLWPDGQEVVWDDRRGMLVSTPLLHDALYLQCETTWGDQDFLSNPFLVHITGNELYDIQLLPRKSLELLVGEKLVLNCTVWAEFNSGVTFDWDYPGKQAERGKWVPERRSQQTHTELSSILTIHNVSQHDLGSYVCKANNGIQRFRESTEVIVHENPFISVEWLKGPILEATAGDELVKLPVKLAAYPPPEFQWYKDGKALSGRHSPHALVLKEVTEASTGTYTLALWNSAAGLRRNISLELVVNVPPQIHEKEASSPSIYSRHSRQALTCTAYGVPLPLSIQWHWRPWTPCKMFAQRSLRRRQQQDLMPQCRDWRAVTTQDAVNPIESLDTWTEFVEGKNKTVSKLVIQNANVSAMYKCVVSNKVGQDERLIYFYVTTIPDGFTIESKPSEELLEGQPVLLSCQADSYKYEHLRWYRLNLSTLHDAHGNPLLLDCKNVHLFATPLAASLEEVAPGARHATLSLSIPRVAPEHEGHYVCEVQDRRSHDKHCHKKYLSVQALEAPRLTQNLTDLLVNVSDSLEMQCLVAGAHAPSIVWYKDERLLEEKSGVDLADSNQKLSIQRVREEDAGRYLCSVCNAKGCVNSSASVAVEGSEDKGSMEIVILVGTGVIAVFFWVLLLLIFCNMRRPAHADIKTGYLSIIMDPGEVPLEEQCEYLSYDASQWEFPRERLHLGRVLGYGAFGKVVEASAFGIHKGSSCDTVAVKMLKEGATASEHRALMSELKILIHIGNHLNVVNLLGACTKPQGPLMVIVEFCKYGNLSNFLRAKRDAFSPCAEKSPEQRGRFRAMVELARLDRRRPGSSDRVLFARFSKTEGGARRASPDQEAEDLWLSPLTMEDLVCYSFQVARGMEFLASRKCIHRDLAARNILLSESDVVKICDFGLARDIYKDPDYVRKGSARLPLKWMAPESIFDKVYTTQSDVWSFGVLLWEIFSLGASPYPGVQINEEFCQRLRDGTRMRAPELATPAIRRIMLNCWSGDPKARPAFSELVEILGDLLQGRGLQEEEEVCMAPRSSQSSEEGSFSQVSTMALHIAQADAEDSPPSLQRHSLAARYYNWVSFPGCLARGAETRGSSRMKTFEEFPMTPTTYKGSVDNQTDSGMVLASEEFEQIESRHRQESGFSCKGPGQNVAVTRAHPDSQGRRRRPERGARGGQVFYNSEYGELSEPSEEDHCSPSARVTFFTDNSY

BT-474 [9] = experiment: Inhibition of human BT474 cells adhesion on collagen coated plates after 3 hrs by crystal violet staining
[10] = biological target: Focal adhesion kinase 1 (Homo sapiens) (UniProt Q05397); experiment: Inhibition of FAK-Y397 phosphorylation in human BT474 cells at 100 uM by Western blotting; assay type: cell-based; conditions: BT-474, TDE = time-dependent effect
Sequence of Focal adhesion kinase 1 (Homo sapiens) (Q05397 2-1052 limits assumed): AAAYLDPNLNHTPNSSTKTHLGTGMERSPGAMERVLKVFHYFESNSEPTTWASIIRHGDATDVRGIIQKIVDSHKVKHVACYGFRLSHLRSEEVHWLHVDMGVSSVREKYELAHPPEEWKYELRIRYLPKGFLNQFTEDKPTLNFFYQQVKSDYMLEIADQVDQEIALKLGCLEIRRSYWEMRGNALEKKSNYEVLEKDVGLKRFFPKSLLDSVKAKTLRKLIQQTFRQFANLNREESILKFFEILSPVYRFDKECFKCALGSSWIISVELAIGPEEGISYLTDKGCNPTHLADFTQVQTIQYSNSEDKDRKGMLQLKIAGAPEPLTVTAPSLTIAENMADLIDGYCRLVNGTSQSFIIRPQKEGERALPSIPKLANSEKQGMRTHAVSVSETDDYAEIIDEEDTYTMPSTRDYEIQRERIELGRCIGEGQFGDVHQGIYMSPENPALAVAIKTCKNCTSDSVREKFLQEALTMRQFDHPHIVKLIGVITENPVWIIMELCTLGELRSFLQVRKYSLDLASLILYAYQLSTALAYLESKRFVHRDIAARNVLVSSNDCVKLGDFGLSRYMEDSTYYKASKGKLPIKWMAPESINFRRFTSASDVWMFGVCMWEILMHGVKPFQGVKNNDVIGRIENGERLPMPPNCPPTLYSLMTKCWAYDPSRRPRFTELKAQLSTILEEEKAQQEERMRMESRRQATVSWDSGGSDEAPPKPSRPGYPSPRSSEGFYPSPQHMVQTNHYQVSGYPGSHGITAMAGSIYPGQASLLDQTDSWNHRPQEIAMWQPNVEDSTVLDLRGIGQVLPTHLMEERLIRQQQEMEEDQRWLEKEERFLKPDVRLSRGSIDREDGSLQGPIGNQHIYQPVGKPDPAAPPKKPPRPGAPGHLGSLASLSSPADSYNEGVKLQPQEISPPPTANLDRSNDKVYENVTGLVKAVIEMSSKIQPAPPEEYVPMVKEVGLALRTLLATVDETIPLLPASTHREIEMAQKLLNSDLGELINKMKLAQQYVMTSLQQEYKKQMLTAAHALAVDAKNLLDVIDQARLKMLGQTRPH
In short: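 BT474 cells given 100 μM for 1–24 h; Y397-FAK and total FAK normalized to β-actin by densitometry, expressed relative to untreated; three independent experiments, mean ± SE.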

[11] = biological target: Vascular endothelial growth factor receptor 3 (Homo sapiens) (UniProt P35916); experiment: Inhibition of VEGFR3 phosphorylation in human BT474 cells at 100 uM after 24 hrs by Western blotting; assay type: cell-based; conditions: BT-474
MCF7 = experiment: Cytotoxicity against human MCF7 cells assessed as decrease in cell viability at 100 uM after 24 hrs by MTT assay; assay type: functional, cell-based; in short: as §4
[12] = biological target: Protein-tyrosine kinase 2-beta (Homo sapiens) (UniProt Q14289); experiment: Inhibition of Pyk2-Y402 phosphorylation in human BT474 cells at 100 uM after 24 hrs by Western blotting; assay type: cell-based; conditions: BT-474
In short: (§5)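 BT474 cells treated at different doses; Western blot for Y397-FAK then total FAK, plus Y402-Pyk-2; β-actin for loading.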

BT-474 [13] = experiment: Inhibition of human BT474 cells adhesion on collagen coated plates at 100 uM after 3 hrs by crystal violet staining
HT-29 = experiment: Cytotoxicity against human HT-29 cells assessed as decrease in cell viability at 100 uM after 24 hrs by MTT assay; assay type: functional, cell-based
Mus musculus [14] = experiment: Inhibition of tumor growth in human BT474 cells xenografted in mouse assessed as animal death at 30 mg/kg administered daily for 5 days per week measured after 23 days; assay type: organism-based, BT-474; design: dose 30 mg/kg; conditions: in vivo, 552 h
In short: (§6)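 BT474 breast cancer cells were injected subcutaneously into 5 mice. Dosing at 30 mg/kg started the day after injection and was given daily, 5 days per week. Five untreated mice served as controls.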

[15] = biological target: Focal adhesion kinase 1 (Homo sapiens) (UniProt Q05397); experiment: Inhibition of recombinant FAK domain (411 to 686 amino acids) without N terminal domain containing Y397 site at 1 uM; in short: as §3
[16] = biological target: Focal adhesion kinase 1 (Homo sapiens) (UniProt Q05397); experiment: Inhibition of FAK-Y397 phosphorylation in human BT474 cells after 24 hrs by Western blotting; assay type: cell-based; conditions: BT-474; in short: as §5
C8161 = experiment: Cytotoxicity against human C8161 cells assessed as decrease in cell viability at 100 uM after 24 hrs by MTT assay; assay type: functional, cell-based
In short: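 Cells from breast cancer and melanoma lines were exposed to compound for 24 h and viability was read by MTT assay. A reference FAK inhibitor served as the control.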

BT-474 [17] = experiment: Induction of necrosis in non-apoptotic human BT474 cells after 24 hrs by propidium iodide staining based Zeiss fluorescent microscope; assay type: functional, cell-based
In short: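 BT474 cells treated at 10 and 100 μM, collected, stained 10 min with propidium iodide (10 μg/ml) for dead necrotic cells plus Hoechst (10 μg/ml) for nuclei; examined by fluorescence microscopy.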

BT-474 [18] = experiment: Effect on human BT474 cell survival assessed as cell detachment at 100 to 200 uM after 24 hrs by hemocytometer; assay type: functional; in short: as §1
A549 = experiment: Cytotoxicity against human A549 cells assessed as decrease in cell viability at 100 uM after 24 hrs by MTT assay; assay type: functional, cell-based
BT-474 [19] = experiment: Induction of apoptosis in human BT474 cells assessed as presence of apoptotic nuclei at 100 uM after 24 hrs by […] staining; assay type: functional, cell-based
In short: (§7)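 BT474 cells treated 24 h at various doses; apoptotic nuclei scored by Hoechst staining; means ± SD of four independent experiments versus untreated cells.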

BT-474 [20] = experiment: Effect on human BT474 cell survival assessed as cell detachment at 10 uM after 24 hrs by hemocytometer; assay type: functional; in short: as §1
[21] = biological target: Focal adhesion kinase 1 (Homo sapiens) (UniProt Q05397); experiment: Inhibition of recombinant full length FAK-mediated GST-paxillin […] expressed in baculovirus by SDS-PAGE
In short: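 Purified recombinant FAK (0.1 μg) with GST-paxillin substrate, γ-32P-ATP and varying inhibitor doses, 10 min at room temperature.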

Mus musculus [22] = experiment: Inhibition of tumor growth in human BT474 cells xenografted in mouse assessed as animal weight loss at 30 mg/kg administered daily for 5 days per week measured after 23 days; assay type: organism-based, BT-474; design: dose 30 mg/kg; conditions: in vivo, 552 h; in short: as §6
BT-474 [23] = experiment: Induction of apoptosis in human BT474 cells assessed as cleavage of 89 kDa PARP at 100 uM after 24 hrs by Western blotting; assay type: functional, cell-based; in short: as §2
Paxillin (Homo sapiens) [24] = biological target: Paxillin (Homo sapiens) (UniProt P49023); experiment: Inhibition of paxillin-Y118 phosphorylation in human BT474 cells at 100 uM after 24 hrs by Western blotting; assay type: cell-based; conditions: BT-474
Sequence of Paxillin (Homo sapiens) (P49023 whole entry): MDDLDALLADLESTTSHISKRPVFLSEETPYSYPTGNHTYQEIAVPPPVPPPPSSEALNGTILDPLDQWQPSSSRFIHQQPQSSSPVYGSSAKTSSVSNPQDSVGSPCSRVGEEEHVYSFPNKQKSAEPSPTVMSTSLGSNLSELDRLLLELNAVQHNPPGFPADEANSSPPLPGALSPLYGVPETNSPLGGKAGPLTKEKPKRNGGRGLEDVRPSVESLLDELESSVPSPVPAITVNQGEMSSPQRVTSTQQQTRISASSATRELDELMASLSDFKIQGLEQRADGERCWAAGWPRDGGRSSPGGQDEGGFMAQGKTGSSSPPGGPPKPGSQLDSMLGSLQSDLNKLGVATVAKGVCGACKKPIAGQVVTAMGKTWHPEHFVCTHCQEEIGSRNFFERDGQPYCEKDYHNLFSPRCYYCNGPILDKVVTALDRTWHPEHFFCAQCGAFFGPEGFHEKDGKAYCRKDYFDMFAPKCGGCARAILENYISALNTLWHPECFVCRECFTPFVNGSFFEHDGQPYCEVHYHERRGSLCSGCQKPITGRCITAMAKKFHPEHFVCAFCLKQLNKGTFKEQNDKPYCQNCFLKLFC
In short: (§8)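 BT474 cells treated 100 μM for 24 h; Western blot with Y397-FAK and Y118-paxillin antibodies, total FAK, paxillin and β-actin as expression/loading references.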

[25] = biological target: Focal adhesion kinase 1 (Homo sapiens) (UniProt Q05397); experiment: Inhibition of FAK-Y397 phosphorylation in human BT474 cells at 100 uM after 24 hrs by Western blotting; assay type: cell-based; conditions: BT-474; in short: as §8
BT-474 [26] = experiment: Inhibition of tumor growth in human BT474 cells xenografted in mouse assessed as tumor volume at 30 mg/kg administered daily for 5 days per week measured after 23 days; assay type: functional, organism-based; design: dose 30 mg/kg
In short: (§9)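 BT474 cells injected subcutaneously into mice (5 per group); dosing at 30 mg/kg daily, 5 days per week, starting the day after injection; untreated mice as controls.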

BT-474 [27] = experiment: Cytotoxicity against human BT474 cells assessed as decrease in cell viability at 100 uM after 24 hrs by MTT assay; assay type: functional, cell-based; in short: as §4
[28] = biological target: Hepatocyte growth factor receptor (Homo sapiens) (UniProt P08581); experiment: Inhibition of recombinant Met at 1 uM; in short: as §3
BT-474 [29] = experiment: Inhibition of tumor growth in human BT474 cells xenografted in mouse assessed as reduction in tumor weight at 30 mg/kg administered daily for 5 days per week measured after 23 days; assay type: functional, organism-based; design: dose 30 mg/kg; in short: as §9
[30] = biological target: Proto-oncogene tyrosine-protein kinase Src (Homo sapiens) (UniProt P12931); experiment: Inhibition of recombinant c-Src at 1 uM; in short: as §3
Sequence of Proto-oncogene tyrosine-protein kinase Src (Homo sapiens) (P12931 2-536 limits assumed): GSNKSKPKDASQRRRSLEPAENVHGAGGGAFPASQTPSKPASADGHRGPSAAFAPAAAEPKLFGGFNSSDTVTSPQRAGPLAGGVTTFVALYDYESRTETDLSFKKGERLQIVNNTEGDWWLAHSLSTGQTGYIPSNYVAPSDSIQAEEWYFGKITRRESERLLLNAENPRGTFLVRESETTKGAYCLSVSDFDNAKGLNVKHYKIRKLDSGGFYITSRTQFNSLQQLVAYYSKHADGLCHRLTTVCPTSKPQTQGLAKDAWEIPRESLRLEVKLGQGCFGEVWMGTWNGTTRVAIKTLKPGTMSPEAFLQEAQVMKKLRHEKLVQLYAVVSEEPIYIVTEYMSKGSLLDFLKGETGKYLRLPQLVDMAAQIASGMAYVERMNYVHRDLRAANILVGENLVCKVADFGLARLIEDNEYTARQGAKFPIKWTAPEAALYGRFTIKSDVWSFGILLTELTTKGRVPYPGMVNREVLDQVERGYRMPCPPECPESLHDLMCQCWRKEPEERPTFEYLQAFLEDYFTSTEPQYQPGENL

[31] = biological target: Proto-oncogene tyrosine-protein kinase Src (Homo sapiens) (UniProt P12931); experiment: Inhibition of c-Src phosphorylation in human BT474 cells at 100 uM after 24 hrs by Western blotting; assay type: cell-based; conditions: BT-474
BT-474 [32] = experiment: Effect on human BT474 cell survival assessed as cell detachment at 100 uM after 24 hrs by hemocytometer; assay type: functional; in short: as §1
[33] = biological target: Insulin-like growth factor 1 receptor (Homo sapiens) (UniProt P08069); experiment: Inhibition of recombinant IGF1R at 1 uM; in short: as §3
BT-474 [34] = experiment: Effect on human BT474 cell survival assessed as cell detachment at 50 uM after 24 hrs by hemocytometer; assay type: functional; in short: as §1
BT-474 [35] = experiment: Induction of apoptosis in human BT474 cells assessed as cleavage of 89 kDa PARP after 24 hrs by Western blotting
[36] = biological target: Platelet-derived growth factor receptor alpha (Homo sapiens) (UniProt P16234); experiment: Inhibition of recombinant PDGFRa at 1 uM; in short: as §3
[37] = biological target: Focal adhesion kinase 1 (Homo sapiens) (UniProt Q05397); experiment: Inhibition of total FAK autophosphorylation in human BT474 cells at 100 uM after 24 hrs by Western blotting; assay type: cell-based; conditions: BT-474
In short: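 BT474 lysates immunoprecipitated with FAK antibody, blotted with phosphotyrosine antibody, then stripped and reprobed for FAK.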

[38] = biological target: Protein-tyrosine kinase 2-beta (Homo sapiens) (UniProt Q14289); experiment: Inhibition of recombinant full length Pyk2 autophosphorylation expressed in baculovirus by SDS-PAGE
In short: (§10)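 In vitro autophosphorylation: 0.1 μg purified recombinant FAK or Pyk-2 with γ-32P-ATP and varying inhibitor doses, 10 min at room temperature; three independent experiments.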

Paxillin (Homo sapiens) [39] = biological target: Paxillin (Homo sapiens) (UniProt P49023); experiment: Inhibition of paxillin phosphorylation in human BT474 cells at 100 uM after 24 hrs by Western blotting; assay type: cell-based; conditions: BT-474
BT-474 [40] = experiment: Induction of apoptosis in human BT474 cells at 50 to 100 uM after 24 hrs by […] staining; assay type: functional; in short: as §7
[41] = Effect on human MCF10A cell survival assessed as cell detachment at 100 uM after 24 hrs by hemocytometer; assay type: ADME, cell-based; conditions: mcf-10a
In short: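 Normal breast MCF10A cells were treated with a range of compound doses. Detached cells were counted on a hemacytometer, and values are means ± standard errors of three independent experiments.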

[42] = biological target: Focal adhesion kinase 1 (Homo sapiens) (UniProt Q05397); experiment: Inhibition of recombinant full length FAK autophosphorylation expressed in baculovirus by SDS-PAGE; in short: as §10

## Cl.Nc1cc(N)c(N)cc1N
BT-474 [1]
  Activity: Dose-dependent effect
BT-474 [2]
  Activity: Dose-dependent effect
BT-474 [3]
  Activity: inactive
[4]
  Activity: inactive
[5]
  Activity: inactive
T47D
  Activity: Active
[6]
  Activity: inactive
[7]
  Activity: inactive
[8]
  Activity: inactive
BT-474 [9]
  Activity: Dose-dependent effect
[10]
  Activity: tde
[11]
  Activity: inactive
MCF7
  Activity: Active
[12]
  Activity: inactive
BT-474 [13]
  Activity: Active
HT-29
  Activity: Active
Mus musculus [14]
  Activity: Non-toxic
[15]
  Activity: inactive
[16]
  Activity: Dose-dependent effect
C8161
  Activity: Active
BT-474 [17]
  Activity: Dose-dependent effect
BT-474 [18]
  Activity: 64%
A549
  Activity: Active
BT-474 [19]
  Activity: inactive
BT-474 [20]
  Activity: 8%
[21]
  Activity: Dose-dependent effect
Mus musculus [22]
  Activity: Non-toxic
BT-474 [23]
  Activity: inactive
Paxillin (Homo sapiens) [24]
  Activity: Active
[25]
  Activity: Active
BT-474 [26]
  Activity: Active
BT-474 [27]
  Activity: Active
[28]
  Activity: inactive
BT-474 [29]
  Activity: Active
[30]
  Activity: inactive
[31]
  Activity: inactive
BT-474 [32]
  Activity: 64%
[33]
  Activity: inactive
BT-474 [34]
  Activity: 38%
BT-474 [35]
  Activity: Active
[36]
  Activity: inactive
[37]
  Activity: Active
[38]
  Activity: inactive
Paxillin (Homo sapiens) [39]
  Activity: Active
BT-474 [40]
  Activity: <5%
[41]
  Activity: 15%
[42]
  Activity: Dose-dependent effect

Reference: ChEMBL document CHEMBL1140207, “A small molecule inhibitor, 1,2,4,5-benzenetetraamine tetrahydrochloride, targeting the y397 site of focal adhesion kinase decreases tumor growth” (J Med Chem, 2008)
